# Data: ChEMBL document CHEMBL4627416, “Generation of Leads for γ-Secretase Modulation” (J Med Chem, 2020)
# Calls of active or inactive are those of the source. The rule behind the calls is not given here.
# How the values were obtained:
# Gamma-secretase = test: Modulation of gamma secretase in HEK293 cells transfected with human APP with Swedish and London familial AD mutation assessed as reduction in Abeta42 levels incubated for 5 hrs by sandwich immuno-assay; format: cell-based
# [1] = Drug level in brain of CD rat at 30 mg/kg, po measured after 3 hrs; format: ADME, organism-based; settings: read-out: Drug uptake
# Summary of the method: (§1)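 Male CD rats dosed orally at 3, 10 or 30 mg/kg. Total drug concentrations measured in plasma and brain 3 h after the dose. Values are geometric means of 10 (3 mg/kg), 15 (10 mg/kg) and 5 (30 mg/kg) animals.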
# Cytochrome P450 2C9 = Cytochrome P450 2C9 (Homo sapiens, UniProt P11712); test: Inhibition of CYP2C9 (unknown origin); format: ADME
# Chain of Cytochrome P450 2C9 (P11712 whole entry): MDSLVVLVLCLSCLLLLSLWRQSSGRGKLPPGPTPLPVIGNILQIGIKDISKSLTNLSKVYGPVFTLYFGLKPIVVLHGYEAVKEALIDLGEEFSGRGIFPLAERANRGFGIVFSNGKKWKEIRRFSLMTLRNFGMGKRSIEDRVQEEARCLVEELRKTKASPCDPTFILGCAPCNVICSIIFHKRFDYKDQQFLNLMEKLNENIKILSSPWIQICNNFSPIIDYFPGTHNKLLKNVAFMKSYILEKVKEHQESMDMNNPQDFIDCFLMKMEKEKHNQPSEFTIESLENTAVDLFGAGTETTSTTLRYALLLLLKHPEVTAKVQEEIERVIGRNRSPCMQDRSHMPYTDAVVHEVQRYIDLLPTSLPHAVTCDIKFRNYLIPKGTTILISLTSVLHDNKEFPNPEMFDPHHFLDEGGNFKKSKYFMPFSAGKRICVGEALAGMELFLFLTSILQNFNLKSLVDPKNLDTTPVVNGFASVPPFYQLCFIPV
# HEK293 = test: Effect on total Abeta40 levels in HEK293 cells transfected with human APP with Swedish and London familial AD mutation incubated for 5 hrs by sandwich immuno-assay; format: functional, cell-based; settings: HEK293, 5 h
# [2] = Apparent permeability of the compound; format: ADME; settings: not told
# [3] = molecular target: Voltage-gated inwardly rectifying potassium channel KCNH2 (Homo sapiens, UniProt Q12809); test: Inhibition of MK499 binding to human ERG
# Chain of Voltage-gated inwardly rectifying potassium channel KCNH2 (Q12809 whole entry): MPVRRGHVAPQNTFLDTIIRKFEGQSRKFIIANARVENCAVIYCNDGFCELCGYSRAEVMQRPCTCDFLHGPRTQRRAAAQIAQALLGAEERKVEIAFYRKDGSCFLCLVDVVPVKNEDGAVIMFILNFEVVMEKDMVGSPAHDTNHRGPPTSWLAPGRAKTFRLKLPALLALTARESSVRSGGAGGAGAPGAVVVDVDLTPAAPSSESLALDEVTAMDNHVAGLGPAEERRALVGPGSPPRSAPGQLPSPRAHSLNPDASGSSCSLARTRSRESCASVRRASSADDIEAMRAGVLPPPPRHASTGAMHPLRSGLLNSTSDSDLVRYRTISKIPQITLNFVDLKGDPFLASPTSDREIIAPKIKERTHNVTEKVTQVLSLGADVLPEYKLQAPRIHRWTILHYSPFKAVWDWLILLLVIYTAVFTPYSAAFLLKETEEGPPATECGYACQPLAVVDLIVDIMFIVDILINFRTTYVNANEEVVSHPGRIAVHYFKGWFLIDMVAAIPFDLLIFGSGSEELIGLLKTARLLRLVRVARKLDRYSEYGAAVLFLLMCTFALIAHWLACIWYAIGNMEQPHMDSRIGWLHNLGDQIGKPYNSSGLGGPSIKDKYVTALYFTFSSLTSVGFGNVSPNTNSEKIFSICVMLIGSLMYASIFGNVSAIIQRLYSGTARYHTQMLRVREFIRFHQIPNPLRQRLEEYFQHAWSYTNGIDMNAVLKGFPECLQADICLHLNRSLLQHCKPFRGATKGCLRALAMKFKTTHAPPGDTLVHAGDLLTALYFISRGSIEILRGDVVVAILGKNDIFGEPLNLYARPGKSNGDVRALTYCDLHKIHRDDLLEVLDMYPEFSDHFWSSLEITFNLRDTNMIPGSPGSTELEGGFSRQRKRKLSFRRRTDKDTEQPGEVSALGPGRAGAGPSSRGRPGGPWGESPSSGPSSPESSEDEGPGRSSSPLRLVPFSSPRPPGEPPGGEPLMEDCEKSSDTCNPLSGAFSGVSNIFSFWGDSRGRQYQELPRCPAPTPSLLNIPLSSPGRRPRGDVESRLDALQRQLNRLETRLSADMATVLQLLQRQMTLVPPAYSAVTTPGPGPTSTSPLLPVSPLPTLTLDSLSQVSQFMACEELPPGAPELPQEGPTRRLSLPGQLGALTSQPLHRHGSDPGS
# Cytochrome P450 2D6 = Cytochrome P450 2D6 (Homo sapiens, UniProt P10635); test: Inhibition of CYP2D6 (unknown origin); format: ADME
# Chain of Cytochrome P450 2D6 (P10635 whole entry): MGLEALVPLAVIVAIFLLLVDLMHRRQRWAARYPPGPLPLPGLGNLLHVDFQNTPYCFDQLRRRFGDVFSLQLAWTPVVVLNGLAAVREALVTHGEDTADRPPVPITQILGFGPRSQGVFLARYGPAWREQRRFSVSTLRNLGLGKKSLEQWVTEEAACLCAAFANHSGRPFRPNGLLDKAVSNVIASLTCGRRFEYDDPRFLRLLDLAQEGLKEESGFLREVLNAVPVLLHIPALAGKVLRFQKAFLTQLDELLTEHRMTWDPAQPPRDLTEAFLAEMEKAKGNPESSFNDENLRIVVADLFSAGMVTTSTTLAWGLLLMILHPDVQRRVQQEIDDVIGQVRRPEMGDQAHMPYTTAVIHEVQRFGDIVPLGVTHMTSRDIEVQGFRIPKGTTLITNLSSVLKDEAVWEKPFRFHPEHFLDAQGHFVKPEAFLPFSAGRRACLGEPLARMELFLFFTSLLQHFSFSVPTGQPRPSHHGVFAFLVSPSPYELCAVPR
# [4] = Drug level in plasma of CD rat at 30 mg/kg, po measured after 3 hrs; format: ADME, organism-based; summary of the method: as §1
# [5] = molecular target: T1, Nuclear receptor subfamily 1 group I member 2 (Homo sapiens, UniProt O75469); test: Inhibition of PXR (unknown origin); format: ADME
# T1 sequence (O75469 whole entry): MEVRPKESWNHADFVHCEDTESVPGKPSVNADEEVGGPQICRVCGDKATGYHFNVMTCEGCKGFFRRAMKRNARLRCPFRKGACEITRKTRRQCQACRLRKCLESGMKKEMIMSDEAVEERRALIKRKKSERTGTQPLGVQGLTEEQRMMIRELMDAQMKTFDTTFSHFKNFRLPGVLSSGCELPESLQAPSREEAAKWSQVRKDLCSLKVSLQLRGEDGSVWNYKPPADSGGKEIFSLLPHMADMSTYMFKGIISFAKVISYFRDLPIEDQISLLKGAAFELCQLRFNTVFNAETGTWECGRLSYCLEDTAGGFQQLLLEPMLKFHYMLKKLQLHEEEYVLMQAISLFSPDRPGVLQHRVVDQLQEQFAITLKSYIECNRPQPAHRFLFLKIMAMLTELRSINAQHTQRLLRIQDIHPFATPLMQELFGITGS
# Cytochrome P450 3A4 = Cytochrome P450 3A4 (Homo sapiens, UniProt P08684); test: Inhibition of CYP3A4 (unknown origin); format: ADME
# Chain of Cytochrome P450 3A4 (P08684 whole entry): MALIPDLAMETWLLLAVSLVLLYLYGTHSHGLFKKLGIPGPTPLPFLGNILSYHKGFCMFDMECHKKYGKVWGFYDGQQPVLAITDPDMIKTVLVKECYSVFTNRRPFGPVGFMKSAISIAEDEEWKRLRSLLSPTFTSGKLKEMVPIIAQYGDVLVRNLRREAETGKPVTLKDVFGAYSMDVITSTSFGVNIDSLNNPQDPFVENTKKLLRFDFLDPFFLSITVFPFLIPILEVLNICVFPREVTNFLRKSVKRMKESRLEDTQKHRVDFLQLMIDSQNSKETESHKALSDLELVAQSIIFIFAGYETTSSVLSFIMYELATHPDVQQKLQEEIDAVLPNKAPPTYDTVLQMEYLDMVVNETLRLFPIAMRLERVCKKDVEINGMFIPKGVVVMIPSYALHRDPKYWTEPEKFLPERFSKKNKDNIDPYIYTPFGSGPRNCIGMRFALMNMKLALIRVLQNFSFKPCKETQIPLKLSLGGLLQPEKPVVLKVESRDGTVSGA
# Rattus norvegicus [6] = test: Reduction of Abeta42 protein level in CD rat at 30 mg/kg, po measured after 3 hrs relative to control; format: functional; design: scale not given: the % may be the effect or the level left
# Summary of the method: (§2)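 Male CD rats given a single oral dose (1-30 mg/kg). CSF Aβ42 measured 3 h after the dose and expressed as reduction relative to control levels. In the dose-response study, geometric means are of 29 animals (3 and 10 mg/kg groups) and 10 animals (30 mg/kg group).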
# [7] = Selectivity index, ratio of IC50 for effect on total Abeta40 levels in HEK293 cells transfected with human APP with Swedish and London familial AD mutation incubated for 5 hrs by sandwich immuno-assay to IC50 for modulation of gamma secretase in HEK293 cells transfected with human APP with Swedish and London familial AD mutation assessed as reduction in Abeta42 levels incubated for 5 hrs by sandwich immuno-assay
# [8] = tested on: rat MDR1A (P-glycoprotein); test: Efflux ratio in pig LLC-PK1 cells transfected with rat MDR1A; format: ADME, cell-based, Sus scrofa
# Summary of the method: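 Rat P-gp efflux measured in LLC-PK1 cells transfected with rat MDR1A. Reported as the ratio of B-to-A over A-to-B transport.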
# Rattus norvegicus [9] = test: Reduction of Abeta42 protein level in CD rat at 1 mg/kg, po measured after 3 hrs relative to control; format: functional, organism-based; summary of the method: as §2
# [10] = Clearance in CD rat at 1 mg/kg, iv; format: ADME, organism-based; settings: in vivo
# Summary of the method: (§3)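 Male CD rats, single 1 mg/kg intravenous dose. Clearance, steady-state volume of distribution and mean residence time taken from the plasma concentration-time data. Values are the average of two experiments.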
# [11] = Drug level in brain of CD rat at 3 mg/kg, po measured after 3 hrs; format: ADME, organism-based; settings: read-out: Drug uptake; summary of the method: as §1
# [12] = Volume of distribution at steady state in CD rat at 1 mg/kg, iv; format: ADME, organism-based; settings: in vivo, read-out: Vdss; summary of the method: as §3
# [13] = Drug level in plasma of CD rat at 3 mg/kg, po measured after 3 hrs; format: ADME, organism-based; summary of the method: as §1
# Rattus norvegicus [14] = test: Reduction of Abeta42 protein level in CD rat at 10 mg/kg, po measured after 3 hrs relative to control; format: functional; design: scale not given: the % may be the effect or the level left; summary of the method: as §2
# [15] = Oral bioavailability CD rat at 2 mg/kg; format: ADME, organism-based; settings: in vivo
# Summary of the method: (§4)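 Male CD rats, single 2 mg/kg oral dose. Plasma drug concentration-time profile used for AUC(0-∞), Cmax and oral bioavailability (F%). Values are the average of two experiments.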
# Rattus norvegicus [16] = test: Reduction of Abeta42 protein level in CD rat at 3 to 30 mg/kg, po measured after 3 hrs relative to control; format: functional, organism-based; summary of the method: as §2
# [17] = Cmax in CD rat at 2 mg/kg, po; format: ADME, organism-based; design: dose 2 mg/kg, route oral; settings: in vivo; summary of the method: as §4
# Rattus norvegicus [18] = test: Reduction of Abeta42 protein level in CD rat at 3 mg/kg, po measured after 3 hrs relative to control; format: functional; design: scale not given: the % may be the effect or the level left; summary of the method: as §2
# [19] = Protein binding in rat plasma; format: ADME, cell-free; settings: read-out: PPB (converted)
# [20] = AUC (0 to infinity) in CD rat at 2 mg/kg, po; format: ADME, organism-based; design: dose 2 mg/kg, route oral, time infinity; settings: in vivo; summary of the method: as §4
# [21] = Drug level in brain of CD rat at 10 mg/kg, po measured after 3 hrs; format: ADME, organism-based; settings: read-out: Drug uptake; summary of the method: as §1
# [22] = MRT in CD rat at 1 mg/kg, iv; format: ADME, organism-based; settings: in vivo; summary of the method: as §3
# [23] = Drug level in plasma of CD rat at 10 mg/kg, po measured after 3 hrs; format: ADME, organism-based; summary of the method: as §1
structure (smiles),measurement,setting,value
COc1cc(/C=C2\CCCN3C2=NO[C@]3(CO)c2ccc(F)cc2)ccc1-n1cnc(C)c1,IC50,Gamma-secretase,0.029 µM
COc1cc(C2=CC3=NOC[C@H](c4cc(F)c(F)c(F)c4)N3CCC2)ccc1-n1cnc(C)c1,concentration at 3 h,[1],1.3 µM
same,IC50,Cytochrome P450 2C9,8 µM
same,IC50,Gamma-secretase,0.143 µM
same,IC50,HEK293,16 µM
same,Papp,[2],230 nm/s
same,IC50,[3],2.61 µM
same,IC50,Cytochrome P450 2D6,8 µM
same,concentration at 3 h,[4],1.4 µM
same,IC50,[5],> 15 µM
same,IC50,Cytochrome P450 3A4,30 µM
COc1cc(/C=C2\CCCN3CC(c4cc(F)c(F)c(F)c4)ON=C23)ccc1-n1cnc(C)c1 (stereo not given),IC50,Gamma-secretase,0.048 µM
COc1cc(C2=NOCC3C(Oc4ccc(Cl)cc4C(F)(F)F)CCCN23)ccc1-n1cnc(C)c1 (stereo not given),IC50,Gamma-secretase,0.015 µM
COc1cc(C2=CC3=NOC(CO)(c4ccc(F)cc4)N3CCO2)ccc1-n1cnc(C)c1 (stereo not given),IC50,Gamma-secretase,0.512 µM
COc1cc(-c2nnc3n2CCCN3C(C)c2cc(F)c(F)c(F)c2)ccc1-n1cnc(C)c1 (stereo not given),IC50,Gamma-secretase,0.116 µM
CCC(NC(=O)/C=C/c1ccc(-n2cnc(C)c2)c(OC)c1)c1ccc(F)cc1 (stereo not given),IC50,Gamma-secretase,0.462 µM
COc1cc(C2=NOCC3C(Oc4cc(F)cc(F)c4)CCCN23)ccc1-n1cnc(C)c1 (stereo not given),IC50,Gamma-secretase,0.4 µM
COc1cc(C(=O)N2CCCC(Cc3ccc(F)cc3)C2)ccc1-n1cnc(C)c1 (stereo not given),IC50,Gamma-secretase,1.55 µM
COc1cc(C2=CC3=NO[C@H](c4cc(F)c(F)c(F)c4)CN3CCC2)ccc1-n1cnc(C)c1,concentration at 3 h,[1],2.1 µM
same,IC50,Cytochrome P450 2C9,18 µM
same,IC50,Gamma-secretase,0.107 µM
same,IC50,HEK293,14 µM
same,Activity,Rattus norvegicus [6],52%
same,Papp,[2],220 nm/s
same,IC50,[3],3.35 µM
same,IC50,Cytochrome P450 2D6,48 µM
same,concentration at 3 h,[4],14.2 µM
same,IC50,[5],> 30 µM
same,IC50,Cytochrome P450 3A4,34 µM
COc1cc(/C=C2\CCCN3C2=NO[C@H](c2cc(F)c(F)c(F)c2)[C@@H]3CO)ccc1-n1cnc(C)c1,Ratio IC50,[7],221
same,IC50,Gamma-secretase,0.069 µM
same,IC50,HEK293,15 µM
COc1cc(/C=C2\CCCN3C2=NO[C@H](c2cc(F)cc(F)c2)[C@@H]3C)ccc1-n1cnc(C)c1,efflux ratio,[8],2.46
same,Activity,Rattus norvegicus [9],inactive
same,clearance,[10],0.6 L/h/kg
same,concentration at 3 h,[11],0.81 µM
same,concentration at 3 h,[1],7.5 µM
same,IC50,Cytochrome P450 2C9,33 µM
same,Ratio IC50,[7],248
same,IC50,Gamma-secretase,0.052 µM
same,IC50,HEK293,12 µM
same,Vd,[12],1.1 L/kg
same,concentration at 3 h,[13],0.91 µM
same,Activity,Rattus norvegicus [14],52%
same,bioavailability,[15],79%
same,Activity,Rattus norvegicus [6],73%
same,Activity,Rattus norvegicus [16],Dose-dependent effect
same,Cmax,[17],1.3 µM
same,Activity,Rattus norvegicus [18],24%
same,Papp,[2],170 nm/s
same,IC50,[3],2.01 µM
same,IC50,Cytochrome P450 2D6,49 µM
same,fraction unbound,[19],0.005
same,AUC(0-inf),[20],8 µM·h
same,concentration at 3 h,[4],8.8 µM
same,IC50,[5],15 µM
same,concentration at 3 h,[21],4.2 µM
same,IC50,Cytochrome P450 3A4,16 µM
same,MRT,[22],1.7 h
same,concentration at 3 h,[23],4.83 µM
COc1cc(/C=C2\CCCN3C2=NOC[C@@H]3c2ccc(F)cc2)ccc1-n1cnc(C)c1,IC50,Gamma-secretase,0.033 µM
COc1cc(/C=C2\CCCN3C2=NO[C@H](c2cc(F)c(F)c(F)c2)[C@@H]3C)ccc1-n1cnc(C)c1,concentration at 3 h,[1],11.1 µM
same,IC50,Cytochrome P450 2C9,37 µM
same,Ratio IC50,[7],>367
same,IC50,Gamma-secretase,0.055 µM
same,IC50,HEK293,> 20 µM
same,Activity,Rattus norvegicus [6],80%
same,Papp,[2],140 nm/s
same,IC50,[3],1.61 µM
same,IC50,Cytochrome P450 2D6,49 µM
same,concentration at 3 h,[4],13.1 µM
same,IC50,[5],> 10 µM
same,IC50,Cytochrome P450 3A4,29 µM
COc1cc(/C=C2\CCCN3C2=NOCC[C@@H]3c2cc(F)c(F)c(F)c2)ccc1-n1cnc(C)c1,IC50,Gamma-secretase,0.039 µM
COc1cc(/C=C2\CCCN3C2=NO[C@H](c2cc(F)cc(F)c2)[C@@H]3C(C)C)ccc1-n1cnc(C)c1,Ratio IC50,[7],174
same,IC50,Gamma-secretase,0.113 µM
same,IC50,HEK293,19 µM
COc1cc(/C=C2\CCCN3C2=NO[C@@H](c2cc(F)cc(F)c2)[C@@H]3C)ccc1-n1cnc(C)c1,IC50,Gamma-secretase,9.29 µM
same,IC50,HEK293,> 20 µM
COc1cc(/C=C2\CCCN3C2=NOC[C@@H]3c2cc(F)c(F)c(F)c2)ccc1-n1cnc(C)c1,IC50,Gamma-secretase,0.037 µM
